The logD is the decadic logarithm of the distribution of all forms, ionised or not, between an organic phase and buffer at a given pH. The low end stands for lower lipophilicity, the high end for higher lipophilicity.

The text below walks through data of ChEMBL document CHEMBL1152488, “Synthesis and evaluation of pyrido[1,2-a]pyrimidines as inhibitors of nitric oxide synthases” (Eur J Med Chem, 2009).

Data set [1] is described as follows: Lipophilicity, log D at pH 7.4 by HPLC method. The settings on record: buffer.
In data set [2] the target is T1, Nitric oxide synthase, inducible (Mus musculus) (UniProt P29477).
T1 sequence (whole entry): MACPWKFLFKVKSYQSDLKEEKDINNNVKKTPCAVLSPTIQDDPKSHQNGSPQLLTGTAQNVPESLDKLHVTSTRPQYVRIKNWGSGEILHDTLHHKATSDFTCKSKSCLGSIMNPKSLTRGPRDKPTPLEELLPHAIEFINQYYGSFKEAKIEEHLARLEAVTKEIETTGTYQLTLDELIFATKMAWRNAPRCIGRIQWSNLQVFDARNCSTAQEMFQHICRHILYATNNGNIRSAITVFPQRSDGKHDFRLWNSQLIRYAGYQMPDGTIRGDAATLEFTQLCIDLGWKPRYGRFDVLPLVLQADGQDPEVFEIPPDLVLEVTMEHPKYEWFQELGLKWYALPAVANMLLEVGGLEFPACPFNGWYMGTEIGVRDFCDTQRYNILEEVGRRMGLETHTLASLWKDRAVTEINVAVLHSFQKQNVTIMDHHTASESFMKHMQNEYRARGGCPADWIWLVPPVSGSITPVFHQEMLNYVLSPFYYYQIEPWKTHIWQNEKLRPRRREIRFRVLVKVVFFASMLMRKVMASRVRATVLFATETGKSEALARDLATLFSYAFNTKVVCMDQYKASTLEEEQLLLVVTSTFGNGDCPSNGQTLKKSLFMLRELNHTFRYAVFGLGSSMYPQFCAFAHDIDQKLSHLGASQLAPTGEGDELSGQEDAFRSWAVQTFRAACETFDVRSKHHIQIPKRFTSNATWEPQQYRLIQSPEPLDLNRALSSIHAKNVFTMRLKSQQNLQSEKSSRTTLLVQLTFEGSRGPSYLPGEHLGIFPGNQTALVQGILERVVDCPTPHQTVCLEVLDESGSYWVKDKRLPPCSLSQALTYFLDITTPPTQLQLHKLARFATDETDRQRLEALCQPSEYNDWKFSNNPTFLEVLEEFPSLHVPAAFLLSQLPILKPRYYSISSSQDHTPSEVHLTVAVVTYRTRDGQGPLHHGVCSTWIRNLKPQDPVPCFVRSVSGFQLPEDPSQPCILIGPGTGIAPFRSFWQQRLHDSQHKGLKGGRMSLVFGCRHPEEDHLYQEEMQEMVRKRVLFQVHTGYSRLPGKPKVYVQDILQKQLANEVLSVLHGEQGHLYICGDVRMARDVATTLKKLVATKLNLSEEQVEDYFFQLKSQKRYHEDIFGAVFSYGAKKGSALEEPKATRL
As to the kind of experiment: Inhibition of mouse iNOS expressed in insect Sf9 cells assessed as residual activity at 100 uM by Griess assay relative to control. The procedure, abridged: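 Murine iNOS produced in Sf9 insect cells. Buffer: 50 mM triethanolamine pH 7.5, 1 mM CHAPS, 10 mM 2-mercaptoethanol, 0.5 mM EDTA. Additions: 1 mM Mg2+, 5 µM FAD, 5 µM FMN, 0.5 mM NADPH, 10 µM H4B, 10 µg/ml CaM, 1 mM L-arginine. Compound at 100 µM final, 37 °C for 20 min. NADPH removed with LDH/pyruvate, then Griess read at 543 nm. Values are % of 1% DMSO control, 5 experiments.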

For data set [3], the target named is T2, Nitric oxide synthase 3 (Bos taurus) (UniProt P29473).
T2 sequence (whole entry): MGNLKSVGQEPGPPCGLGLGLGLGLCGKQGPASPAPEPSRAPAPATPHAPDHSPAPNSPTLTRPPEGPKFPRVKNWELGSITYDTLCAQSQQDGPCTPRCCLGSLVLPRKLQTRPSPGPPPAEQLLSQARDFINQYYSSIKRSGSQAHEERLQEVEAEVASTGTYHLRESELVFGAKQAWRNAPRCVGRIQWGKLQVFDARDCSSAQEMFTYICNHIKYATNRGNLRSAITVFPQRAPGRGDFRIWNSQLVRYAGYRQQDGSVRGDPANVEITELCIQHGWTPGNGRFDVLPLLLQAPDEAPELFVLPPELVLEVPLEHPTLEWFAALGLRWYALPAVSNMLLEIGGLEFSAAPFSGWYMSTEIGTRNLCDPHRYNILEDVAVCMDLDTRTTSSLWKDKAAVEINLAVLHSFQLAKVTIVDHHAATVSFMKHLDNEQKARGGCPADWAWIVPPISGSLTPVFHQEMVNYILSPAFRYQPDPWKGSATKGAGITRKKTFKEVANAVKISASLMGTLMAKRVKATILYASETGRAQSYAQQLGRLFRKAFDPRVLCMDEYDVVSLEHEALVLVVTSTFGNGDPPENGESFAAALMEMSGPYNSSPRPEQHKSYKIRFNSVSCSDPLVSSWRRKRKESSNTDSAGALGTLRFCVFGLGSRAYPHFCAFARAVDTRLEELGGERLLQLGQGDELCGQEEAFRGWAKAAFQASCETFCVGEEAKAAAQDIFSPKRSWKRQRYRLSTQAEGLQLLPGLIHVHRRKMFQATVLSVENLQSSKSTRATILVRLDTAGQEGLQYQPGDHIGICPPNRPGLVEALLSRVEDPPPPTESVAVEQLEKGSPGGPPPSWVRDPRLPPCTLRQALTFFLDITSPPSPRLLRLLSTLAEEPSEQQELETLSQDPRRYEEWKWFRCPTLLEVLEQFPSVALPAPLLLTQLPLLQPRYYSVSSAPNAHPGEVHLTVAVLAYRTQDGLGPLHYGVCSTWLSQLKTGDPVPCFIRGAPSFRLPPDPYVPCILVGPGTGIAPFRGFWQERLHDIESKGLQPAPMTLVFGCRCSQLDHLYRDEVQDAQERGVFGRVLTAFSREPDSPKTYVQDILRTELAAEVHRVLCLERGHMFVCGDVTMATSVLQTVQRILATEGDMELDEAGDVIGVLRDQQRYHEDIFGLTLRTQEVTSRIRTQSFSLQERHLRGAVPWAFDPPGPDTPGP
Briefly: Inhibition of bovine eNOS expressed in insect Sf9 cells assessed as residual activity at 100 uM by Griess assay relative to control. The procedure, abridged:
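Bovine eNOS from Sf9 cells. Reaction: triethanolamine buffer pH 7.5, 0.5 mM Ca2+, 10 µg/ml CaM, 10 µM H4B, FAD, FMN, 0.5 mM NADPH, 1 mM L-arginine, with 100 µM compound, 20 min at 37 °C. After NADPH removal by LDH/pyruvate, nitrite measured by Griess at 543 nm. Expressed as % residual activity versus 1% DMSO control, 5 experiments.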
(Nitrite, measured by Griess reagent, commonly stands in for NO production.)

Data set [4] deals with T3, Nitric oxide synthase 3 (Homo sapiens) (UniProt P29474).
T3 sequence (whole entry): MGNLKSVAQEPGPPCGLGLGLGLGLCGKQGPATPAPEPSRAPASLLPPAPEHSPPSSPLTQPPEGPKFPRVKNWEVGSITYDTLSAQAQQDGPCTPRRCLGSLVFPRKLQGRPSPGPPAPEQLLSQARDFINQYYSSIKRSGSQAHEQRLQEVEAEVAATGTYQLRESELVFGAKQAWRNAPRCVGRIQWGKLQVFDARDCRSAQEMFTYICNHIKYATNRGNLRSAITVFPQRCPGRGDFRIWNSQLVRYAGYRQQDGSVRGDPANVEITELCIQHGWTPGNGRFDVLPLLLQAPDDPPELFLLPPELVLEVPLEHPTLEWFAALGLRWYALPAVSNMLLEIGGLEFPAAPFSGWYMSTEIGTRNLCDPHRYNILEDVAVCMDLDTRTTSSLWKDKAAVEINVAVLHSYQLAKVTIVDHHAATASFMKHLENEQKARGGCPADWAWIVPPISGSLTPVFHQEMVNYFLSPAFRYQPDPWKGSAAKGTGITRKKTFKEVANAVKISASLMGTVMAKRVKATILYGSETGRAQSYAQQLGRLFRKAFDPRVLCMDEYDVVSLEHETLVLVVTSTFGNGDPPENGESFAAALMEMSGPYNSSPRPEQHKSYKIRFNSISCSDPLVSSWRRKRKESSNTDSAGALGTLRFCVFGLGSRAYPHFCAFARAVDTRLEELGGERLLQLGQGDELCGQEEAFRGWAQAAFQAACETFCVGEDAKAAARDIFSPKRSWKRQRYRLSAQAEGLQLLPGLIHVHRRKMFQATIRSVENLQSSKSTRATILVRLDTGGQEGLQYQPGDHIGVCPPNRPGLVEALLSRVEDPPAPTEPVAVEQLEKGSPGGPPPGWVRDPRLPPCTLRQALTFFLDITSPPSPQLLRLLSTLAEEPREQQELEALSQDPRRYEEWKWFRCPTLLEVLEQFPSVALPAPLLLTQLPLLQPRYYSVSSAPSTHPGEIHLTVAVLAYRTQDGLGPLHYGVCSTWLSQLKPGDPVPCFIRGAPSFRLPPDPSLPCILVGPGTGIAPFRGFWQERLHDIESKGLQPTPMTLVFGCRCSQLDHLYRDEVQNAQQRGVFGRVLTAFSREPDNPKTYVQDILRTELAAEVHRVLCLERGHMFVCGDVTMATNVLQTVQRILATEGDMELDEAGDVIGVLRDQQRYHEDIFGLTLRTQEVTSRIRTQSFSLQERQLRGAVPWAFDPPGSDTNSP
Briefly: Inhibition of human eNOS assessed as residual activity at 100 uM by Griess assay relative to control. The essentials:
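Human eNOS expressed in Pichia pastoris. Incubated 20 min at 37 °C in triethanolamine pH 7.5 with 0.5 mM Ca2+, CaM, H4B 10 µM, FAD/FMN 5 µM, NADPH 0.5 mM, L-arginine 1 mM and compound at 100 µM final. Nitrite read by Griess (543 nm) after LDH/pyruvate NADPH removal; % of 1% DMSO control from 5 experiments.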

Data set [5] addresses Nitric oxide synthase, inducible (Homo sapiens) (UniProt P35228). Briefly: Inhibition of human iNOS expressed in insect Sf9 cells assessed as residual activity at 100 uM by Griess assay relative to control. The procedure, abridged:
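Human iNOS made in Sf9 cells, incubated at 37 °C for 20 min in 50 mM triethanolamine pH 7.5 with 1 mM Mg2+, FAD/FMN 5 µM each, 0.5 mM NADPH, 10 µM H4B, CaM and 1 mM L-arginine. Compound 100 µM final. NADPH cleared with lactate dehydrogenase/pyruvate before Griess reaction (543 nm). Residual activity relative to 1% DMSO control; mean of 5 experiments.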

Nitric oxide synthase, inducible (Homo sapiens), sequence (P35228 whole entry): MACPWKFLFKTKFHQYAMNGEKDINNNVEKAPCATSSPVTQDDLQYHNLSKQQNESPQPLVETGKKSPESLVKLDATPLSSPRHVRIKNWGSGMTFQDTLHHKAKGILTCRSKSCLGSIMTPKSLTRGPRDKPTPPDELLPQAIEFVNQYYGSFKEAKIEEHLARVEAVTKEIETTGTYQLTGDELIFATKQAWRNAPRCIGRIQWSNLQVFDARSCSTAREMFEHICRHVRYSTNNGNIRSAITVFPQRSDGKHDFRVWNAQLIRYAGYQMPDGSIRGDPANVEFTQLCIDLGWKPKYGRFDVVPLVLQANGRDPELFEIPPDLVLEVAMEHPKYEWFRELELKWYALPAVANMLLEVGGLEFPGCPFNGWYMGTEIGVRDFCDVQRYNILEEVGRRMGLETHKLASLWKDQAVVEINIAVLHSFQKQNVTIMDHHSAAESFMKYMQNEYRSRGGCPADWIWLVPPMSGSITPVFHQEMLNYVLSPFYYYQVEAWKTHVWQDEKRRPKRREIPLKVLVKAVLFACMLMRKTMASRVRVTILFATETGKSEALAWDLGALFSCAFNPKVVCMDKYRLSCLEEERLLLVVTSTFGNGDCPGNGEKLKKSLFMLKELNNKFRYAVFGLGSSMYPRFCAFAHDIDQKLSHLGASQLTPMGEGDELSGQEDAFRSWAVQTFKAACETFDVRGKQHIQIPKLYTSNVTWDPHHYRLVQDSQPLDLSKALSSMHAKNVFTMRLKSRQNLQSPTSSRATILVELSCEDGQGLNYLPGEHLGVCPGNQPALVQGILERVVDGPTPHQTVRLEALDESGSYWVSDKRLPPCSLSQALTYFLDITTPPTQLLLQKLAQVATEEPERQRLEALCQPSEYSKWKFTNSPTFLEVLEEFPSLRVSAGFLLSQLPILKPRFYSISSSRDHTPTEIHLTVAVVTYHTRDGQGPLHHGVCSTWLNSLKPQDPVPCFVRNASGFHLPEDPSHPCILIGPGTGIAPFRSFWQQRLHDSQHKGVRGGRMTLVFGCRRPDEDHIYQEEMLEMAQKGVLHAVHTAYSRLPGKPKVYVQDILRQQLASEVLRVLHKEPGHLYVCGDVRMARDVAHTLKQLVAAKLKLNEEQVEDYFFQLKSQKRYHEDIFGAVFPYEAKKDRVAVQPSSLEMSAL

On to `COc1ccc(C(=O)C2CN=C3C=CC=CN3C2)cc1OC` (centres undefined), for which the logD in data set [1] was found to be 1.4. Further, the Activity is 123% in data set [2] and 91% in data set [3].

In the case of `CC1=CC2=NCC(C(=O)c3ccc(C4CCCCC4)cc3)CN2C=C1` (centres undefined), the Activity was 42% in data set [4] and 70% in data set [5].

For the molecule `Cc1cccc(N)n1`, the Activity in data set [4] amounted to 83%; in data set [5] it was 47%.

With `CC1=CC2=NCC(C(=O)c3ccc(-c4ccc(C(=O)O)cc4)cc3)CN2C=C1` (centres undefined), the Activity came out at 91% in data set [4] and 98% in data set [5].

As for `CC1=CC2=NCC(C(=O)c3ccc(-c4ccc(O)cc4)cc3)CN2C=C1` (centres undefined), the Activity in data set [4] came out at 86%; in data set [5] it was 96%.

Regarding `CC1=CC=CC2=NCC(C(=O)c3ccc4cc(C)ccc4c3)CN12` (centres undefined), in data set [1], the logD amounted to 2.1. The Activity worked out at 75% in data set [4] and 88% in data set [5].

In the case of `CC1=CC2=NCC(C(=O)c3ccc(C(=O)O)cc3)CN2C=C1` (centres undefined), the Activity in data set [4] was 94%; in data set [5] it was 93%.

Consider `CC1=CC2=NCC(C(=O)c3ccc(OCc4ccccc4)cc3)CN2C=C1` (centres undefined), for which the Activity stood at 75% in data set [4] and 73% in data set [5].

Turning to `CC1=CC2=NCC(C(=O)c3ccc(O)cc3)CN2C=C1` (centres undefined), the Activity is 46% in data set [4] and 30% in data set [5].

In the case of `CC1=CC=CN2CC(C(=O)c3ccccc3)CN=C12` (centres undefined), the Activity in data set [2] was determined as 103%; in data set [3], 92%.

In the case of `O=C(c1ccc(F)cc1)C1CN=C2C=CC=CN2C1` (centres undefined), the Activity is 79% in data set [4] and 67% in data set [5].

Turning to `CC1=CC2=NCC(C(=O)c3ccc(-c4ccc(F)cc4)cc3)CN2C=C1` (centres undefined), the Activity was determined as 46% in data set [4] and 85% in data set [5].

On to `Nc1ccccn1`, for which the Activity amounted to 94% in data set [4] and 95% in data set [5].

Regarding `Cc1cc(C)nc(N)c1`, the Activity in data set [4] was 12%; in data set [5], 7%.

On to `COc1ccc(COc2ccc(C(=O)C3CN=C4C=C(C)C=CN4C3)cc2)cc1` (centres undefined), for which the values for the Activity in data set [4] and in data set [5] were 46% and 101%, respectively.

`COc1ccc2cc(C(=O)C3CN=C4C=CC=C(C)N4C3)ccc2c1` (centres undefined) had a logD in data set [1] of 1.9. Further, the results for the Activity in data set [4] and in data set [5] were 6% and 80%, respectively.

In the case of `CC1=CC2=NCC(C(=O)c3ccc(C#N)cc3)CN2C=C1` (centres undefined), the figures for the Activity in data set [4] and in data set [5] were 75% and 54%, respectively.

Turning to `COc1ccc2cc(C(=O)C3CN=C4C=C(C)C=C(C)N4C3)ccc2c1` (centres undefined), the logD in data set [1] came to 1.9. The Activity worked out at 121% in data set [4] and 95% in data set [5].

`CC1=CC=CC2=NCC(C(=O)c3ccc(-c4ccccc4)cc3)CN12` (centres undefined) came in with a logD in data set [1] of 2.1. In addition, the Activity was 20% in data set [4] and 86% in data set [5].

As to `COc1cc(C(=O)C2CN=C3C=CC=CN3C2)cc(OC)c1OC` (centres undefined), the Activity in data set [2] worked out at 105%; in data set [3], 86%.

Turning to `CCOc1ccc(C(=O)C2CN=C3C=C(C)C=CN3C2)cc1` (centres undefined), the Activity in data set [2] stood at 97%; in data set [3] it was 87%.

Regarding `Cc1ccnc(N)c1`, the Activity was found to be 50% in data set [4] and 29% in data set [5].
